# PubChem BioAssay AID504382 (The Scripps Research Institute Molecular Screening Center, 2011)
# The whole screen tested about 2,500 compounds, of which about 460 (18%) were called active. The list is a sample of the results. Unmarked numbers belong to inactive results.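 How the source made its calls: active means mean activation above a cutoff of low control average plus 3 SD from the earlier screen (cut at about 12% in these data); inactive means the rest.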
# Test: IANBD-channel fluorescence artefacts in buffer – biochemical, artefact control for cardiac RTF calcium sensitizer project, confirmation (AID 504382)
# Conditions: IANBD fluorescence interference counterscreen, EC20 Ca2+, at 7.2 µM, active compounds read high, scaled: EC20 calcium 0, EC100 calcium 100
# Method in brief: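 Also added: EC20 calcium, 0.472 mM; dosing: single nominal 7.2 µM compound dose, 0.7% DMSO final; timing: 15 min, 25 °C; detection: fluorescence intensity, excitation 480 nm, emission 540 nm; replicates: each compound tested in triplicate wells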
row,Structure (SMILES),fluorescence artifact activation
1,COc1ccc(-c2csc(N3CCN(c4cc5c(cc4Cl)nc(-c4ccncc4)n5CCOCCO)CC3)n2)cc1,-0.09%
2,CCc1ccc(C(=O)Nc2cccnc2Oc2ccc(Cl)cc2)cc1,3.19%
3,COc1ccc(/C=N/NC(=O)c2cccnc2)cc1CN1CCOCC1,6.25%
4,Cc1ccc2oc3c(SCc4nc5ccccc5[nH]4)nc(C)nc3c2c1,6.37%
5,COCCn1c(C)cc(C(=O)COC(=O)c2ccc(Cl)c(S(N)(=O)=O)c2)c1C,3.98%
6,COc1cc(OC)cc(-c2c(-c3cccs3)c3cc(-c4ccc(SC)cc4)ccc3n2C)c1,5.67%
7,CCOC(=O)c1cn(-c2ccc(F)c(F)c2F)c2c(F)c(F)c(F)cc2c1=O,0.24%
8,COc1cccc(/C=N/Nc2nnc3c(n2)[nH]c2ccccc23)c1OC,0.23%
9,COC(=O)C1=C(C)NC(=O)/C1=C\N(C)C,5.29%
10,CCCCc1ccc(NC(=O)N2CCNC(=O)C2CC(=O)Nc2ccsc2C(=O)OC)cc1 (stereo not drawn),-0.11%
11,O=C(CNC(=O)c1cccc(Cl)c1)N/N=C/c1cccnc1,0.03%
12,COC(=O)C1=C(CSc2nc3c(cc2C#N)CN(C)CC3)OC(N)=C(C#N)C1c1ccccc1F (stereo not drawn),3.38%
13,CC1(OC(=O)CCc2ccccc2)C(=O)C=C2C=C(c3ccc(C#N)cc3)N(C3CCCC3)C=C2C1=O (stereo not drawn),-0.06%
14,CC1=C(C#N)C(=O)OC(C)(C)C1,0.01%
15,Cc1ccc(NS(=O)(=O)c2ccc(C(=O)N3CCN(c4ncccn4)CC3)cc2)cc1,0.15%
16,CCOC(=O)c1c(NC(=S)N2CCN(C)CC2)sc2c1CCN(C(=O)OCC)C2,1.28%
17,CC(O)Cc1cn([C@@H](CCCCN)C(=O)N2CCNCC2)nn1 (stereo partly drawn),0.06%
18,C=CCn1c(O)c(CN2CCN(Cc3ccccc3)CC2)c(C)c(C#N)c1=O,0.03%
19,Cc1ccc(N/C=C2/Sc3ccccc3NC2=O)cc1,0.14%
20,CN1/C(=C\C=C2/SC(=S)N(CC(=O)O)C2=O)C(C)(C)c2ccccc21,0.11%
21,Cc1ccc(-c2nc(NC(=O)CSc3cc(C)c4ccccc4n3)ns2)cc1,0.03%
22,O=C(c1c[nH]c(C(=O)C(Cl)(Cl)Cl)c1)c1c(F)cccc1F,1460% (active)
23,CC(=O)c1ccc2c(c1)c(C#N)c1ccccc1[n+]2[O-],57.1% (active)
24,CCC(C)NC(=O)C1CC(=O)N(CCc2ccc(F)cc2)C1 (stereo not drawn),111% (active)

row,Structure (SMILES),fluorescence artifact activation
1,CCN(CC)c1ccc(C=C2SC(=S)NC2=O)cc1,19.1% (active)
2,COC(=O)C1CSc2[nH]c(=O)sc2C1c1ccccc1 (stereo not drawn),0.07%
3,Cc1occc1C(=O)N=Nc1c(O)n(C)c2ccccc12,2.27%
4,Cc1cccc(C)c1OCC(C)N (stereo not drawn),4.83%
5,COC(=O)CNC(=O)COC(=O)c1cc(F)c(F)cc1Cl,0.55%
6,COc1ccc(-n2nc3c(N4CCC(C(=O)N5CCC(C)CC5)CC4)nnc(C)c3c2C)cc1,0.01%
7,Cc1sc(NC(=O)CSc2nnc(C(C)C)n2C)c(C#N)c1C,21.9% (active)
8,CC(/C=C/c1ccc(N(C)C)cc1)=N/N=C1/NC(=O)CC(C(=O)Nc2ccc(Cl)cc2)S1 (stereo not drawn),0.15%
9,CN1C(=O)c2cccc3c(N)ccc(c23)C1=O,0.17%
10,COc1ccc(N=C(N)N=C(N)N)c(OC)c1,0%
11,CCOC(=O)/C(=C/C1=CC(=C/N(C)C)/C(=O)O1)C(C)=O,22.1% (active)
12,Cc1cccc(Nc2c([N+](=O)[O-])c(=O)oc3ccccc23)c1,7.76%
13,COc1cc2cc(CN(Cc3cccnc3)C(=O)NCc3ccccc3)c(=O)[nH]c2cc1OC,116% (active)
14,Cc1[nH]c(C)c(S(=O)(=O)N2c3ccccc3CC2C)c1C(=O)N1CCCCC1 (stereo not drawn),43.6% (active)
15,NS(=O)(=O)c1ccc(NCc2c(F)cccc2Cl)cc1,24.7% (active)
16,COC1C/C(=N\O)C2OC(c3ccccc3)OCC2O1 (stereo not drawn),0.43%
17,O=C1CCC(=O)N(O)CCCCCNC(=O)CCC(=O)N(O)CCCCNC(=O)CCC(=O)N(O)CCCCCN1,-0.06%
18,COc1cc(C(=O)NCc2nnc(SCC(=O)Nc3ccc4c(c3)OCO4)o2)cc(OC)c1OC,35.2% (active)
19,C=CCn1c(=O)/c(=C/c2cc(OC)c(OC)c(OC)c2)s/c1=C(/C#N)c1nc2ccccc2n1C,0.02%
20,CC(=O)N(c1ccccc1)C1SC(=O)N(c2ccccc2)C1=O (stereo not drawn),0.05%
21,Oc1ccc2nnc3c(Br)cnn3c2c1,0.07%
22,O=c1cc(-c2ccccc2)oc2ccc(Br)cc12,0.06%
23,Cc1cc(NC(=O)CCC(=O)N(CCC(C)C)C(C(=O)NC2CCCC2)c2cccnc2)no1 (stereo not drawn),0%
24,CCc1ccc(C2C(C#N)=C(N)SC(N)=C2C#N)s1,0.05%

row,Structure (SMILES),fluorescence artifact activation
1,CC1CCCCN1C(=O)Cn1nnc(-c2cccnc2)n1 (stereo not drawn),1.03%
2,COc1cc(/C=C/c2sc3ccccc3[n+]2CCCS(=O)(=O)[O-])ccc1O,1.3%
3,CC1CC1c1ccc(/C=C(\C#N)C(=O)Nc2cccc(Cl)c2Cl)o1 (stereo not drawn),4%
4,CCCCCCC(=O)N/N=C/c1ccco1,0.06%
5,CN(CC(=O)NCc1ccco1)S(=O)(=O)c1cccc2cccnc12,6.75%
6,CCOc1cc(C2C(C#N)=C(N)OC(C)=C2C(C)=O)cc(Br)c1O (stereo not drawn),37.6% (active)
7,COC(=O)CSc1nc2c(c(=O)n(C)c(=O)n2C)n1CCCc1ccccc1,52.3% (active)
8,Cc1onc(-c2ccccc2)c1C(=O)Nc1nc(-c2cc(F)ccc2F)cs1,0.13%
9,c1ccc2c(c1)CCCN2Cc1nnc2n1CCCCC2,37% (active)
10,N#CC12COC3(CCCCC3C1(C#N)C#N)OC2=N (stereo not drawn),0.14%
11,CCNc1cccc2c1C(=O)N(C)C2=O,0.15%
12,CCOC(=O)c1cnc2c(C)c(Cl)ccc2c1N1CCOCC1,28.3% (active)
13,CCOC(=O)/C(C#N)=N\Nc1cc(Cl)ccc1OC,0.07%
14,Cc1ccc2nc3nc(NCC4CCCO4)c(C(=O)NC4CCCC4)cc3c(=O)n2c1 (stereo not drawn),0.12%
15,CCOc1ccc(NC(=O)/C(C#N)=C/c2ccc(N3CCCC3)c(C)c2)cc1,0.06%
16,CCCCC1OC23CCCCC2C(C#N)(C#N)C1(C#N)C(=N)O3 (stereo not drawn),3.08%
17,Cn1nnnc1SCCOc1ccc(C#N)cc1,-0.03%
18,NC(N)=NCc1cccc(I)c1,0.57%
19,CC(O)c1cccc(N=Cc2ccc3ccccc3c2O)c1 (stereo not drawn),6.46%
20,CCN1C(=O)/C(=C/C=C2/SCCN2C)SC1=S,10.2%
21,CCOC(=O)c1c(C#N)c(SCC(=O)Nc2ccc(OC)cc2)nc2c1CN(CC)CC2,25.1% (active)
22,CCC(Oc1cc(Cl)ccc1Cl)C(=O)NNC(=O)CCC(=O)O (stereo not drawn),0.03%
23,Cc1ncc(CO)c2cc(-c3nnc(Nc4ccc5c(c4)OCO5)s3)c(=O)oc12,23.2% (active)
24,Cn1cc(/C=C2\SC(=S)N(NC(=O)c3ccccc3)C2=O)c2ccccc21,2.64%

row,Structure (SMILES),fluorescence artifact activation
1,Cc1ccc(C(=O)N/C(=C/c2ccc(-c3ccc([N+](=O)[O-])cc3)o2)C(=O)NCCCN(C)C)cc1,0.29%
2,C=CCOc1ccn(C)c(=O)n1,2.39%
3,O=C(Nc1ccc(Br)cc1)c1ccc(Br)c(S(=O)(=O)Nc2cccnc2)c1,4.66%
4,O=C(Cn1cnc2ccccc2c1=O)c1ccc(Br)cc1,102% (active)
5,CC(=O)Nc1ccc(NC(=O)C(C)OC(=O)/C(C#N)=C/c2ccc(N(C)C)cc2)cc1 (stereo not drawn),2.64%
6,Fc1ccc(C2=CC(c3ccco3)n3ncnc3N2)cc1 (stereo not drawn),3.08%
7,N#C/C(=C\C=C\c1ccccc1)c1nc(-c2ccc3c(c2)OCO3)cs1,0.13%
8,CC1CCC(C(C)C)C(OC(=O)Cn2c(-c3ccccc3)[n+](C)c3ccccc32)C1 (stereo not drawn),0%
9,Cc1ccccc1-c1noc(-c2cccs2)n1,5.07%
10,O=[n+]1c2c(n([O-])c3cc(F)c(N4CCCC4)cc31)CCCC2,50.2% (active)
11,Nc1c(C(=O)C2CC2)sc2nc(-c3ccccc3)cc(C(F)(F)F)c12,8.48%
12,CN1C(=O)/C(=C/C=C2\SCCN2C)OC1=S,1.7%
13,CCOC(=O)C1(Cc2cccc(OC)c2)CCCN(Cc2nccn2CC)C1 (stereo not drawn),0.29%
14,Cc1ccc2c(c1)CCCN2CC(=O)N(C)c1c(N)n(Cc2ccccc2)c(=O)[nH]c1=O,-0.05%
15,CCN(CC)S(=O)(=O)c1ccc2[nH]c(=O)[nH]c2c1,0.38%
16,CC(=O)c1cc(NC(=O)c2ccc(C)cc2)c(=O)oc1/C=C/N(C)C,15.6% (active)
17,CCCN1C=CC(=CC=C(C#N)C#N)C=C1,4.48%
18,CCOc1ccc(N2C(=O)CC(SCc3nc4ccccc4[nH]3)C2=O)cc1 (stereo not drawn),0.12%
19,O=C(NCc1ccccc1)c1ccc(N2CCC3(CC2)CC(c2ccccc2)=NO3)c([N+](=O)[O-])c1,-0.07%
20,CCN(CC)c1ccc(NC(=S)Nc2ccc(F)cc2)cc1,0.1%
21,O=C(c1ccc(COc2ccccc2Br)o1)N1N=C(C(F)F)CC1(O)C(F)F (stereo not drawn),8.57%
